ChEMBL document CHEMBL1150797 (Antimicrob Agents Chemother, 2007)

Legend:
[1] = tested on: Homo sapiens; assay: Cmax in tuberculosis patient at 750 mg, po coadministered with 600 mg, po rifampin; type: ADME, organism-based; set-up: dose 750 mg, route oral; settings: in vivo
Procedure, shortened: (§1)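 Plasma was sampled predose and at 1–12 h (nine points). Assay: spiked with internal standard, chloroform extraction, derivatization, HPLC-UV at 215 nm, LLOQ 0.05 mg/liter. Noncompartmental analysis: Cmax and Tmax observed, t1/2 = 0.693/β, AUC0-24 by linear-log trapezoid.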

[2] = Half life in tuberculosis patient at 750 mg, po coadministered with 450 mg, po rifampin; type: ADME, organism-based; settings: human, in vivo; procedure, shortened: as §1
[3] = Half life in tuberculosis patient at 750 mg, po coadministered with 600 mg, po rifampin; type: ADME, organism-based; settings: human, in vivo; procedure, shortened: as §1
[4] = AUC (0 to 24 hrs) in tuberculosis patient at 750 mg, po coadministered with 600 mg, po rifampin; type: ADME, organism-based; set-up: time < 24 hr, dose 750 mg, route oral; settings: human, plasma; procedure, shortened: as §1
[5] = tested on: Homo sapiens; assay: Cmax in tuberculosis patient at 750 mg, po coadministered with 450 mg, po rifampin; type: ADME, organism-based; set-up: dose 750 mg, route oral; settings: in vivo; procedure, shortened: as §1
[6] = Tmax in tuberculosis patient at 750 mg, po coadministered with 450 mg, po rifampin; type: ADME, organism-based; settings: human, in vivo; procedure, shortened: as §1
[7] = Tmax in tuberculosis patient at 750 mg, po coadministered with 600 mg, po rifampin; type: ADME, organism-based; settings: human, in vivo; procedure, shortened: as §1
[8] = AUC (0 to 24 hrs) in tuberculosis patient at 750 mg, po coadministered with 450 mg, po rifampin; type: ADME, organism-based; set-up: dose 750 mg, time < 24 hr, route oral; settings: human, plasma; procedure, shortened: as §1
[9] = tested on: Homo sapiens; assay: Tmax in tuberculosis patient at 600 mg, po; type: ADME, organism-based; settings: in vivo
[10] = Apparent clearance in tuberculosis patient at 450 mg, po; type: ADME, organism-based; settings: human, in vivo
[11] = clinical; settings: human, plasma, po, 450 mg
[12] = Cmax in human tuberculosis patient at 600 mg, po; settings: in vivo
[13] = tested on: Homo sapiens; assay: Tmax in tuberculosis patient assessed as desacetylrifampin level at 450 mg, po; type: ADME, organism-based; settings: in vivo
[14] = clinical; settings: human, plasma, po, 600 mg
[15] = Apparent clearance in tuberculosis patient at 600 mg, po; type: ADME, organism-based; settings: human, in vivo
[16] = Tmax in tuberculosis patient at 450 mg, po; type: ADME, organism-based; settings: human, in vivo
[17] = tested on: Homo sapiens; assay: Tmax in tuberculosis patient assessed as desacetylrifampin level at 600 mg, po; type: ADME, organism-based; settings: in vivo
[18] = Apparent volume of distribution in tuberculosis patient at 450 mg, po; type: ADME, organism-based; settings: human, in vivo, read-out: Vc/F
[19] = Apparent volume of distribution in tuberculosis patient at 600 mg, po; type: ADME, organism-based; settings: human, in vivo, read-out: Vc/F
[20] = Cmax in tuberculosis patient at 1500 mg, po coadministered with 450 mg, po rifampin; type: ADME, organism-based; set-up: dose 1500 mg, route oral; settings: human, in vivo
Procedure, shortened: (§2)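 Venous plasma was drawn predose and at 1, 1.5, 2, 2.5, 3, 4, 6 and 12 h. Assay: solid-phase extraction, HPLC-UV at 266 nm, LLOQ 0.1 mg/liter. Cmax and Tmax were observed values; noncompartmental analysis gave t1/2 as 0.693/β and AUC0-24 by linear-log trapezoid with C24 extrapolated.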

[21] = Half life in tuberculosis patient at 1500 mg, po coadministered with 450 mg, po rifampin; type: ADME, organism-based; settings: human, in vivo; procedure, shortened: as §2
[22] = Half life in tuberculosis patient at 1500 mg, po coadministered with 600 mg, po rifampin; type: ADME, organism-based; settings: human, in vivo; procedure, shortened: as §2
[23] = Cmax in tuberculosis patient at 1500 mg, po coadministered with 600 mg, po rifampin; type: ADME, organism-based; set-up: dose 1500 mg, route oral; settings: human, in vivo; procedure, shortened: as §2
[24] = AUC (0 to 24 hrs) in tuberculosis patient at 1500 mg, po coadministered with 450 mg, po rifampin; type: ADME, organism-based; set-up: time < 24 hr, dose 1500 mg, route oral; settings: human, plasma; procedure, shortened: as §2
[25] = Tmax in tuberculosis patient at 1500 mg, po coadministered with 600 mg, po rifampin; type: ADME, organism-based; settings: human, in vivo; procedure, shortened: as §2
[26] = Tmax in tuberculosis patient at 1500 mg, po coadministered with 450 mg, po rifampin; type: ADME, organism-based; settings: human, in vivo; procedure, shortened: as §2
[27] = AUC (0 to 24 hrs) in tuberculosis patient at 1500 mg, po coadministered with 600 mg, po rifampin; type: ADME, organism-based; set-up: dose 1500 mg, time < 24 hr, route oral; settings: human, plasma; procedure, shortened: as §2

CC[C@@H](CO)NCCN[C@@H](CC)CO [ETHAMBUTOL] gave a Cmax [1] of 2.3 h, a half-life [2] of 4.2 h and a half-life [3] of 4.6 h. It also gave an AUC(0-t) at 24 h [4] of 14.7 µg·h/mL, a Cmax [5] of 2.4 h and a Tmax [6] of 2.5 h. It also gave a Tmax [7] of 2.5 h and an AUC(0-t) at 24 h [8] of 14.4 µg·h/mL.

For CO[C@H]1/C=C/O[C@@]2(C)Oc3c(C)c(O)c4c(O)c(c(/C=N/N5CCN(C)CC5)c(O)c4c3C2=O)NC(=O)/C(C)=C\C=C\[C@H](C)[C@H](O)[C@@H](C)[C@@H](O)[C@@H](C)[C@H](OC(C)=O)[C@@H]1C [RIFAMPIN], the Tmax [9] was 1 h, the CL/F [10] was 153 mL/min and the AUC(0-t) at 24 h [11] was 48.5 µg·h/mL. For the same compound, the Cmax [12] was 15.6 µg/mL, the Tmax [13] was 4 h and the AUC(0-t) at 24 h [14] was 79.7 µg·h/mL. For the same compound, the CL/F [15] was 125 mL/min, the Tmax [16] was 2 h and the Tmax [17] was 4 h. The Vd/F [18] was 25.3 L and the Vd/F [19] was 23.3 L.

In the case of NC(=O)c1cnccn1 [PYRAZINAMIDE], the Cmax [20] is reported as 43.8 µg/mL, the half-life [21] is reported as 6.6 h and the half-life [22] is reported as 6.9 h. For the same compound, the Cmax [23] was 46 µg/mL, the AUC(0-t) at 24 h [24] was 473 µg·h/mL and the Tmax [25] was 2.5 h. The Tmax [26] was 2.75 h and the AUC(0-t) at 24 h [27] was 514 µg·h/mL.
